SENP1 FRET inh = human SENP1 catalytic domain inhibitors, primary screen, biochemical, FRET, uHTS | Sentrin-specific protease 1 (Homo sapiens), Q9P0U3 | recombinant SENP1 catalytic domain, CyPet-SUMO1-YPet FRET cleavage | inhibition, % at 10 µM | hit rate 0.21% among 360,000;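 active = inhibition at least 30% at 10 µM, raw YFP signal under a set limit, fluorescence ratio 0.5 to 1.5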;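 note: 0% = enzyme with DMSO and 100% = no enzyme wells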
Target sequence (Q9P0U3 419-644 limits assumed): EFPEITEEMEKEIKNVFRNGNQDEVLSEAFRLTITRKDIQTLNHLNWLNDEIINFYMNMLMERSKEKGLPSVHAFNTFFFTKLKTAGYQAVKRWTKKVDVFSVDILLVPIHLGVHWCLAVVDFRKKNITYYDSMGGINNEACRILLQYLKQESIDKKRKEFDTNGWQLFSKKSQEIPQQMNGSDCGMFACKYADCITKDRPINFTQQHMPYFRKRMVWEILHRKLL
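Compound: 10 µM single point, 0.5% DMSO; Test system: hSENP1 catalytic domain, recombinant; Timing: 50 min reaction at room temperature; Technique: FRET, CFP and YFP emission; Control set: no-enzyme wells low, DMSO-plus-enzyme wells high control.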
SENP8 block-1 = SENP8 protease inhibitors, primary screen, biochemical, luminescence; purified SENP8, Z-RLRGG-aminoluciferin cleavage; inhibition, % at 10 µM; hit rate 1.2% among 330,000; in the data active = inhibition above about 50%
Target sequence (Q96LD8 whole entry, looked up): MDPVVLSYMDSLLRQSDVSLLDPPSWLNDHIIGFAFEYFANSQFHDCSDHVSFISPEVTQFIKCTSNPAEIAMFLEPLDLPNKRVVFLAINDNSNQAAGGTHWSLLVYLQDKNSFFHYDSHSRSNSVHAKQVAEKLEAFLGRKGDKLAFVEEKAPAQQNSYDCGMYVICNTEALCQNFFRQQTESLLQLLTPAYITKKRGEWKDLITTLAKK
SENP8 block-2 = human SENP8 protease inhibitors, primary screen, biochemical, fluorescence, Nedd8 protein substrate, uHTS; Sentrin-specific protease 8 (Homo sapiens), Q96LD8; recombinant SENP8; inhibition, % at 20 µM; hit rate 0.64% among 360,000; AID 602440, 2012; in the data active = inhibition mostly above about 40%, no sharp cut-off; inactive = mostly below about 27%
HSP90 inh = HSP90 inhibitors, primary screen, cell lysate, luminescence; Heat shock protein HSP 90 (rabbit reticulocyte lysate; luciferase refolding); Rabbit reticulocyte lysate, luciferase refolding luminescence, 3 h; inhibition, % at 5.6 µM; hit rate 0.91% among 290,000;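 active = inhibition above the screen-wide mean plus 3 SD, computed separately per campaign, cut at about 16% in these data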;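 note: 0% = DMSO wells and 100% = 60 µM geldanamycin wells; inhibitors lower the luminescence because luciferase stays unfolded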
SENP7 inh = SENP7 protease inhibitors, primary screen, biochemical, luminescence, uHTS. Sentrin-specific protease 7 (Homo sapiens), Q9BQF6. recombinant SENP7, Z-RLRGG-aminoluciferin luminescence, 40 min. inhibition, % at 5 µM. hit rate 1.5% among 330,000. AID 434973, 2010;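 active = inhibition above about 50% at the single test dose, limit read from the data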;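 note: plate controls were DMSO with enzyme for no effect and no enzyme buffer wells for full effect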
SENP6 block = SENP6 protease inhibitors, primary screen, biochemical, luminescence, uHTS; Sentrin-specific protease 6 (Homo sapiens), Q9GZR1; Recombinant SENP6 catalytic domain, aminoluciferin luminescence; inhibition, % at 10 µM; hit rate 1.8% among 330,000;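 active = inhibition above about 50% at the single tested dose, limit read from the data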;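 note: plate controls were DMSO wells with enzyme for no effect and DMSO wells lacking enzyme for full effect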
SENP8 conf = SENP8 protease inhibitors, retest, confirmation, biochemical, luminescence, single concentration. shares compounds with SENP7 inh. Recombinant SENP8, Z-RLRGG-aminoluciferin luminescence, 60 min. inhibition, % at 12.5 µM. hit rate 40% among 6,200;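 active = mean inhibition across replicates above about 50%, limit read from the data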
SENP6 conf = SENP6 protease inhibitors, confirmation, biochemical, luminescence, single concentration; shares compounds with SENP7 inh; recombinant SENP6, Z-RLRGG-aminoluciferin luminescence; inhibition, % at 12.5 µM; hit rate 58% among 6,200; AID 488915, 2010
SENP7 confirm = SENP7 protease inhibitors, retest, confirmation, biochemical, luminescence, single concentration | shares compounds with SENP7 inh | recombinant SENP7, Z-RLRGG-aminoluciferin luminescence, 40 min | inhibition, % at 12.5 µM | hit rate 69% among 6,200 | AID 488917, 2010
Casp3 SENP sel = caspase-3 protease inhibitors, confirmation, selectivity assay for SENP inhibitor project, biochemical, single concentration | shares compounds with SENP7 inh | purified caspase-3, Z-DEVD-aminoluciferin luminescence, 60 min | inhibition, % at 12.5 µM | hit rate 60% among 6,200 | AID 488918, 2010;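 active = mean inhibition above about 50%, limit read from the data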;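 note: plate controls were enzyme with DMSO for no effect and wells without caspase-3 for full effect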
Target sequence (P42574 28-227 limits assumed): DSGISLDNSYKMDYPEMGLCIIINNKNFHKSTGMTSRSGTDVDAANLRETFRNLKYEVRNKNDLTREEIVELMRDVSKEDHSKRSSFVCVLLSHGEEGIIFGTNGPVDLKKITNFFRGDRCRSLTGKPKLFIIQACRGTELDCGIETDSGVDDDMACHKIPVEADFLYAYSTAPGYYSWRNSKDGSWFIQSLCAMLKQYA
SENP luc ctr = interferes with luciferase luminescence in SENP counter-screen | Pre-incubated SENP8/Z-RLRGG-aminoluciferin, luciferase luminescence interference | shares compounds with SENP7 inh | AID 488919 | inhibition, % at 12.5 µM | hit rate 39% among 6,200;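 active = mean inhibition above about 50% when retested at one dose, limit read from the data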;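 note: plate controls were DMSO wells with completed reaction for no effect and substrate without enzyme for full effect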
* marks the source's active call; other numbers are inactive results; · = no result given. Sampled rows, rich in hits. Any-hit rate of the full collection: about 2.9%.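 Rule for the calls, unless noted: active = mean inhibition above about 50% in the one-dose retest (limit read from the data); inactive = the rest.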

SMILES	SENP1 FRET inh	SENP8 block-1	SENP8 block-2	HSP90 inh	SENP7 inh	SENP6 block	SENP8 conf	SENP6 conf	SENP7 confirm	Casp3 SENP sel	SENP luc ctr
CN(C(=O)c1cccc(C#N)c1)c1nnc(-c2cnccn2)s1	-2	3	-5	-2	5	9	·	·	·	·	·
O=C(NCc1ccccn1)c1ccc(Cl)s1	2	6	5	-1	8	-7	·	·	·	·	·
COc1ccc(-c2cc(C(F)(F)F)c(C#N)c(SCC(=O)O)n2)cc1OC	·	-18	·	14	-5	-5	·	·	·	·	·
Cc1ccc2c(c1)N=C(c1ccc(Cl)cc1)CO2	3	95*	-270	-1	98*	96*	83*	82*	85*	80*	57*
Oc1ccc(/C=N/Nc2cccc3cccnc23)c(O)c1	-38	82*	-22	5	77*	89*	73*	89*	99*	65*	20
COc1ccc(NC(=O)Nc2c(C)n(C)n(-c3ccccc3)c2=O)c(OC)c1	3	-12	3	-2	1	5	·	·	·	·	·
CCOC(=O)c1ccc(CNCc2ccccc2)cc1	1	0	14	0	3	9	·	·	·	·	·
COc1ccc(C(=O)Nc2ccc(N3CCOCC3)cc2)cc1OC	1	82*	23	2	89*	89*	58*	86*	97*	95*	20
COc1cccc(-c2ccc(-c3noc(-c4cccs4)n3)c(OC)n2)c1	0	3	-464	0	-3	-23	·	·	·	·	·
CC1CCN(S(=O)C23CC4CC(CC(C4)C2)C3)CC1 (stereo not given)	2	2	2	1	3	10	·	·	·	·	·
O=C(CSc1nccc(-c2cccs2)n1)Nc1ccccc1	1	-2	8	2	1	-2	·	·	·	·	·
Cc1ccc(N=Nc2c(N)[nH]n3c(=O)cc(C)nc23)cc1	2	·	33	-2	·	·	·	·	·	·	·
CC1=NN(C(N)=S)C(=O)C1N=Nc1cccc([N+](=O)[O-])c1 (stereo not given)	1	80*	32	13	76*	83*	4	5	-2	16	7
CC1(C)CC(=O)C(CC(=O)Nc2cc(C(F)(F)F)ccc2Cl)C(=O)C1	2	-1	24	-2	2	1	·	·	·	·	·
CN(C(=O)CSc1nc2ccccc2o1)C1CCCCC1	1	-5	3	·	-6	11	·	·	·	·	·
COc1ccc(/C(N)=N/OC(=O)C2CCCCC2)cc1	0	26	-11	-1	68*	27	-17	10	61*	17	18
Oc1ccccc1-c1cc(-c2ccccc2)no1	2	86*	-44	-1	96*	84*	87*	88*	101*	84*	64*
Cc1ccnc(NC(=O)Nc2cccc(F)c2)c1	5	73*	15	13	94*	93*	56*	72*	89*	72*	17
O=C(Nc1nc2cc3c(cc2s1)OCCO3)c1ccncc1	-7	27	-32	0	40	18	·	·	·	·	·
COc1cccc(CN2CC(C(=O)NCc3cccc(N4CCCC4)c3)CCC2=O)c1 (stereo not given)	9	2	-8	-2	4	5	·	·	·	·	·
CC(C)CC1OC(C(C)C)Cc2[nH]c(=S)[nH]c(=O)c21 (stereo not given)	-1	·	3	·	·	·	·	·	·	·	·
O=C(c1ccoc1)N1CCN(c2cc(-c3cccnc3)nc3cc(-c4cccc(Cl)c4)nn23)CC1	-28	·	-374	·	·	·	·	·	·	·	·
O=c1cc(-c2cccs2)oc2ccc(Cl)cc12	-2	34	-93	-3	50*	55*	25	27	51*	46	18
Cc1nc(NC(=O)c2cccnc2Cl)sc1C	0	32	-10	·	49	54*	36	37	75*	80*	60*
Cc1ccc(NC(=O)/C(Cl)=C/c2ccccc2)cc1C	1	67*	14	5	81*	86*	2	80*	96*	54*	37
SMILES	SENP1 FRET inh	SENP8 block-1	SENP8 block-2	HSP90 inh	SENP7 inh	SENP6 block	SENP8 conf	SENP6 conf	SENP7 confirm	Casp3 SENP sel	SENP luc ctr
CCn1c(/C=C/c2ccccc2)nc2ccccc21	-3	85*	-270	4	92*	97*	94*	94*	101*	94*	95*
O=C(Nc1ccccc1)c1cc(-c2ccccc2Cl)no1	4	69*	22	12	85*	88*	81*	81*	95*	69*	74*
N#C/C(=N\Nc1cccc(Cl)c1)C(=O)c1ccccc1	1	69*	31	-7	15	87*	-22	74*	76*	20	72*
O=C(Nc1cccc(-c2ccc(N3CCOCC3)nn2)c1)c1ccc(F)cc1F	2	1	-15	·	34	25	·	·	·	·	·
C[C@H](CO)N1C[C@H](C)[C@@H](CN(C)Cc2ccc(C(=O)O)cc2)Oc2c(NS(=O)(=O)c3cn(C)cn3)cccc2C1=O	2	-12	7	·	-7	-9	·	·	·	·	·
Oc1ccccc1/C=N/Nc1nccnc1Cl	1	83*	-12	8	93*	80*	91*	91*	100*	94*	93*
CCCCc1ccc(-c2ccc(Br)cc2)nc1	1	58*	14	3	10	68*	30	34	51*	46	40
Cc1ccccc1NC(=O)c1sc(Cl)nc1C	2	2	16	-3	2	-13	·	·	·	·	·
CCCCNC(=O)CSc1nc(Cc2ccccc2)nc2ccccc12	0	-5	8	0	-5	13	·	·	·	·	·

Compound activity: PubChem, several laboratories
